Compound activity deposited in PubChem BioAssay by several laboratories.
Sampled rows, rich in hits. Any-hit rate of the full collection: about 1.3%.
aDG glyco act: alpha-DG glycosylation activation; Pro5-aDG cells, alpha-DG glycosylation AlphaScreen (IIH6); 0% Pro5, 100% B10-LARGE cell signal; activation, % at 10 µM; AID 624168; hit rate 0.22% among 360,000;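 active means activation of at least 8% versus controls, or a plate z-score of at least 8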;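 further: Pro5 are CHO cells carrying HIG-tagged alpha-DG that lacks glycosylation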
CendR NRP1 mod: NRP-1/CendR interaction modulation; FAM-RPARPAR peptide binding to NRP-1, fluorescence polarization; O14786; hit rate 0.85% among 360,000; AID 602438; inhibition, % at 25 µM;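 active means inhibition or corrected inhibition above about 18%, plus a signal ratio from 0.5 to 1.5, limit read from the data, passing the limit was not always enough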
DDE Tn6 FP inh: disrupts Tn6 cyclic peptide binding to fibrin D-Dimer-E complex; inhibition, % at 8.3 µM; Fibrin DD(E) TRITC-Tn6 fluorescence polarization displacement; hit rate 0.21% among 370,000; AID 720509;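 active means inhibition above a per-campaign cutoff: mean of compounds within control limits plus 3 SD, cut at about 15% in these data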
Target sequence (P02675 whole entry, looked up): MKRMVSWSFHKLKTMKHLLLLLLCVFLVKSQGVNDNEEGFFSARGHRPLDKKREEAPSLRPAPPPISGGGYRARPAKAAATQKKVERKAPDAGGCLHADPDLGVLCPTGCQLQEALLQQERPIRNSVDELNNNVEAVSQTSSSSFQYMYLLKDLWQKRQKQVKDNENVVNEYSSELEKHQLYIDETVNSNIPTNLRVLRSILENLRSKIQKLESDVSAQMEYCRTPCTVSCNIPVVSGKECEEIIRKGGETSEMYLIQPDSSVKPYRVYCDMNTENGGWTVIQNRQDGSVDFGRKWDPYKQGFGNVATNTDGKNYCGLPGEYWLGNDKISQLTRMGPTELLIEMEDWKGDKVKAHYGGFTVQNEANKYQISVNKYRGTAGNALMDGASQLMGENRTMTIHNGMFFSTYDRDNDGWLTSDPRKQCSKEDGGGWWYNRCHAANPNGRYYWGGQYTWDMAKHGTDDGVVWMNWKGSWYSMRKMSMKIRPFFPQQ
Tn7 DDE FP: disrupts Tn7 cyclic peptide binding to fibrin D-Dimer-E complex. FP displacement of FITC-Tn7 peptide from fibrin DD(E); 0% = median of compound wells per plate. inhibition, % at 8.3 µM. hit rate 0.13% among 370,000. AID 720508;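 active means inhibition above the mean of compounds falling within the control limits plus 3 SD of them, cut at about 14% in these data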
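Test system – human fibrin DD(E) · Times – 10 min preincubation, 3 h with tracer, room temperature · Detection – fluorescence polarization of the labelled Tn7 tracer · Measure – percent inhibition normalized to high-control wells · Benchmarks – high control wells with 10 µM unlabelled Aha-Tn7 peptide (full inhibition) · Repeats – singlicate testing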
DDE Tn6 FP ctr: counter-screen hit for Tn6 peptide-fibrin DD(E) binding disruption; TRITC-Tn6 fluorescence polarization displacement; 0% = median of compound wells, not DMSO; shares compounds with DDE Tn6 FP inh; hit rate 2% among 680; inhibition, % at 8.3 µM; AID 720621;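 active means inhibition above the mean of test compounds lying between the control limits plus 3 SD of those, cut at about 14% in these data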
DDE Tn6 confirm: confirmation of inhibitors of Tn6 binding to human fibrin DD(E) | shares compounds with DDE Tn6 FP inh | FP displacement of TRITC-Tn6 peptide from DD(E); 0% = per-plate median of test wells | inhibition, % at 8.3 µM | hit rate 10% among 680;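 active means inhibition above the mean of compounds lying within the control limits plus 3 SD, cut at about 16% in these data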
Numbers stand for hits; - = inactive; . = no result given; + = active, no number.

SMILES	aDG glyco act	CendR NRP1 mod	DDE Tn6 FP inh	Tn7 DDE FP	DDE Tn6 FP ctr	DDE Tn6 confirm
Cc1ccc2c(c1)[C@@H]1CN(C)CC[C@@H]1N2C(=O)Nc1cccc(C(F)(F)F)c1	-	-	17	-	-	-
C[n+]1c2ccccc2nc2ccc(NCCO)cc21	-	-	+	-	-	122
Clc1ccc(-c2nc3ccc(Cl)cn3c2CN2CCCCC2)cc1	-	-	-	-	.	.
COC(=O)CC1(CC(=O)OC)C(=O)NC(=O)NC1=O	-	-	18	-	-	-
CCCCCP(=O)(O)c1ccccc1	-	-	-	-	.	.
CCOC(=O)C(O)(c1ccc(NC(=O)NC2CCCCC2)cc1)C(F)(F)F (configuration not stated)	-	-	17	-	-	-
CCN1/C(=C/C=C/C2=[N+](CC)c3ccccc3C2(C)C)C(C)(C)c2ccccc21	-	-	+	-	-	93
CN1CC[C@@]2(C)c3cc(O)ccc3N(C)C2O1 (some centres not stated)	-	-	.	.	.	.
O=[N+]([O-])c1ccc(Nc2ccccc2)cc1	-	-	-	-	.	.
CNC(=S)N1CCN(CCN=Cc2c(O)n(-c3ccc(C)cc3)c(=S)[nH]c2=O)CC1	-	-	-	-	.	.
CNc1ccc2nc3ccccc3[n+](C)c2c1	2.7	29	+	-	-	94
COc1ccc(NC(=O)C2C3CCC(O3)C2C(=O)O)c(OC)c1 (configuration not stated)	-	-	-	-	.	.
Cc1cccc(-n2c(O)c(C=NCCN3CCNCC3)c(=O)[nH]c2=S)c1	-	-	16	-	-	-
CN1/C(=C\C=C2C(=O)NC(=O)NC2=O)C(C)(C)c2ccccc21	-	-	-	-	.	.
CN(C)c1ccc(/C=C/C=C2/C(=O)NC(=O)N(c3ccccc3)C2=O)cc1	-	-	23	-	-	40
O=c1[nH]c2ccccc2n1C1CCN(C(c2cccc3ccccc23)c2nnnn2-c2ccc3c(c2)OCCO3)CC1 (configuration not stated)	-	-	-	-	.	.
